The values that follow come from ChEMBL document CHEMBL1773010, “Cytotoxic and apoptosis-inducing activities of limonoids from the seeds of Azadirachta indica (neem)” (J Nat Prod, 2011).

Test [1] relates to HL-60. Put plainly: Induction of apoptosis in human HL60 cells assessed as early apoptotic cells at 30 uM after 8 hrs using annexin-V FITC and PI staining by flow cytometry. It is filed as functional. An outline of the steps: (§1)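 HL60 cells (1 × 10^5) exposed to 30 μM final compound for 8 or 24 h. Cells were washed in annexin-binding buffer, stained with annexin V-FITC and PI for 10 min, and analyzed by flow cytometry (FL1 and FL2). Quadrants: early apoptotic annexin+/PI−, late apoptotic double positive, necrotic annexin−/PI+. Values are means of three experiments.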
(In flow cytometry, cells or beads pass a laser one at a time.)

The subject of test [2] is HL-60. As to the kind of experiment: Induction of apoptosis in human HL60 cells assessed as late apoptotic cells at 30 uM after 24 hrs using annexin-V FITC and PI staining by flow cytometry. It is filed as functional. An outline of the steps:
as §1

Test [3] deals with HL-60. Put plainly: Induction of apoptosis in human HL60 cells assessed as early apoptotic cells at 30 uM after 24 hrs using annexin-V FITC and PI staining by flow cytometry. Format: functional. Summed up: as §1
The subject of test [4] is HL-60. Put plainly: Induction of apoptosis in human HL60 cells assessed as late apoptotic cells at 30 uM after 8 hrs using annexin-V FITC and PI staining by flow cytometry. It is filed as functional. Summed up: as §1
For test [5], the system named is HL-60. Put plainly: Induction of apoptosis in human HL60 cells assessed as decrease in procaspase-3 level at 30 uM after 24 hrs by Western blot analysis. Format: functional, cell-based. An outline of the steps:
(§2)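 HL60 cells (4 × 10^5) exposed to 30 μM final compound for 8 and 24 h, then lysed. Total protein was run on 15% SDS-PAGE and transferred to PVDF. Membranes were probed overnight at 4 °C with antibodies to caspase-3, cleaved caspase-3, caspase-8 and caspase-9, with β-actin as loading control.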
(A western blot detects proteins with antibodies after separation by electrophoresis.)

Another test deals with A549. As to the kind of experiment: Cytotoxicity against human A549 cells assessed as cell viability after 48 hrs by MTT assay. It is filed as functional, cell-based. To be noted: A549, 48 h. Summed up: (§3)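 Cells seeded at 3 × 10^3 per well and exposed to compounds from 1 × 10^-4 to 1 × 10^-6 M for 48 h. MTT was then added for 3 h, formazan dissolved in 0.04 M HCl in 2-propanol, and absorbance read at 570 nm against 630 nm. IC50 is the concentration giving 50% growth inhibition, from triplicate assays.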
A general note: Tetrazolium assays rely on reduction of a dye to a coloured formazan, in cell work by metabolically active cells.

Test [6] deals with HL-60. Put plainly: Induction of apoptosis in human HL60 cells assessed as decrease in procaspase-9 level at 30 uM after 24 hrs by Western blot analysis. Format: functional, cell-based. An outline of the steps: as §2
Test [7] concerns HL-60. Put plainly: Induction of apoptosis in human HL60 cells assessed as increase in cleaved caspase-9 level at 30 uM after 24 hrs by Western blot analysis. Format: functional, cell-based. Summed up:
as §2

A short description of test [8]: Cytotoxicity against human CRL1579 cells assessed as cell viability after 48 hrs by MTT assay. It is filed as functional, cell-based. Summed up: as §3
The test system of test [9] is HL-60. Put plainly: Induction of apoptosis in human HL60 cells assessed as decrease in procaspase-8 level at 30 uM after 24 hrs by Western blot analysis. Format: functional, cell-based. An outline of the steps:
as §2

Test [10] concerns HL-60. Put plainly: Induction of apoptosis in human HL60 cells assessed as non-viable cells at 30 uM after 8 hrs using annexin-V FITC and PI staining by flow cytometry. Format: functional. Summed up:
as §1

Test [11] concerns HL-60. As to the kind of experiment: Induction of apoptosis in human HL60 cells assessed as non-viable cells at 30 uM after 24 hrs using annexin-V FITC and PI staining by flow cytometry. It is filed as functional. An outline of the steps: as §1
Test [12] concerns HL-60. As to the kind of experiment: Induction of apoptosis in human HL60 cells assessed as increase in cleaved caspase-8 level at 30 uM after 24 hrs by Western blot analysis. It is filed as functional, cell-based. An outline of the steps:
as §2

The test system of test [13] is HL-60. Put plainly: Cytotoxicity against human HL60 cells assessed as cell viability after 48 hrs by MTT assay. It is filed as functional, cell-based. To be noted: HL-60, 48 h. Summed up: as §3
The subject of test [14] is HL-60. As to the kind of experiment: Induction of apoptosis in human HL60 cells assessed as increase in cleaved caspase-3 level at 30 uM after 24 hrs by Western blot analysis. It is filed as functional, cell-based. An outline of the steps: as §2
A further test deals with SK-BR-3. As to the kind of experiment: Cytotoxicity against human SK-BR-3 cells assessed as cell viability after 48 hrs by MTT assay. Format: functional, cell-based. The conditions noted are these: SK-BR-3, 48 h. An outline of the steps: as §3
Test [15] in a line: Cytotoxicity against human RPMI 1788 cells assessed as cell viability after 48 hrs by MTT assay. It is filed as cell-based. The conditions noted are these: RPMI-1788, 48 h. An outline of the steps: as §3
Test [16] deals with HL-60. Put plainly: Induction of apoptosis in human HL60 cells assessed as viable cells at 30 uM after 24 hrs using annexin-V FITC and PI staining by flow cytometry. It is filed as functional. The conditions noted are these: HL-60, 24 h, read-out: Activity. Summed up:
as §1

The test system of test [17] is HL-60. Put plainly: Selectivity index, ratio of IC50 for human RPMI 1788 cells to IC50 for human HL60 cells. Format: functional.
A short description of test [18]: Cytotoxicity against human AZ-521 cells assessed as cell viability after 48 hrs by MTT assay. Format: functional, cell-based. The conditions noted are these: AZ-521, 48 h. An outline of the steps: as §3
The test system of test [19] is HL-60. Put plainly: Induction of apoptosis in human HL60 cells assessed as viable cells at 30 uM after 8 hrs using annexin-V FITC and PI staining by flow cytometry. To be noted: HL-60, 8 h, read-out: Activity. Format: functional. An outline of the steps:
as §1

Active and inactive are the calls of the source. The rule behind the calls is not given here.

Take `CC1(C)C(=O)C=C[C@]2(C)[C@H]3CC[C@@]4(C)[C@H](c5ccoc5)OC(=O)[C@H]5O[C@]54[C@]3(C)[C@H](OC(=O)c3ccccc3)C[C@@H]12`: the Activity in the test with HL-60 [1] is listed as 10.5%; with HL-60 [2], 45.7%; in the test with HL-60 [3], 41.4%; in the test on HL-60 [4], 0.7%; with HL-60 [10] it was 0.7%; in the test on HL-60 [11], 3%. Also, the result in the test on HL-60 [5], in the test on HL-60 [6], in the test with HL-60 [7], in the test on HL-60 [9], with HL-60 [12] and in the test on HL-60 [14] was Active. In addition, the IC50 with A549 was more than 20 µM; in test [8], more than 20 µM; in the test with HL-60 [13] it was 2.9 µM; with SK-BR-3 it was more than 20 µM; in test [15] it was 2 µM; in test [18] it was more than 20 µM. Moreover, the results for the viability at 30 µM in the test on HL-60 [16] and in the test with HL-60 [19] were 9.9% and 88.1%, respectively. Besides, the “Ratio IC50” value in the test on HL-60 [17] stood at 0.69.

`COC(=O)C[C@H]1[C@]2(C)C3=C(C)[C@H](c4ccoc4)C[C@H]3O[C@@H]2[C@@H]2OC[C@]3(C)C=CC(=O)[C@@]1(C)[C@@H]23`: the Activity in the test with HL-60 [1] was 10.9%; in the test on HL-60 [2] it was 28.1%; in the test on HL-60 [3], 18.7%; with HL-60 [4], 11.8%; in the test on HL-60 [10], 3.5%; in the test on HL-60 [11], 3.4%. In addition, the outcome in the test on HL-60 [5], with HL-60 [6], in the test on HL-60 [7], with HL-60 [9], in the test with HL-60 [12] and with HL-60 [14] was Active. For the same molecule, the IC50 with A549 was determined as 9.3 µM; in [8], 14.2 µM; with HL-60 [13] it was 2.7 µM; in the test on SK-BR-3, 1.7 µM; in [15], 2.7 µM; in [18] it was 2.4 µM. For the same molecule, the figures for the viability at 30 µM in the test with HL-60 [16] and in the test on HL-60 [19] were 49.8% and 73.7%, respectively. Further, the “Ratio IC50” value in the test with HL-60 [17] came to 1.

Take `CC1(C)C(=O)C=C[C@]2(C)[C@H]3CC[C@@]4(C)[C@H](c5ccoc5)C(=O)[C@H]5O[C@]54[C@]3(C)[C@H](OC(=O)c3ccccc3)C[C@@H]12`: the Activity in the test on HL-60 [1] is 38.7%; in the test on HL-60 [2], 15.5%; in the test with HL-60 [3], 51.8%; in the test with HL-60 [4] it was 3%; in the test on HL-60 [10], 1.4%; with HL-60 [11] it was 4.5%. Further, the result in the test on HL-60 [5], in the test on HL-60 [6], with HL-60 [7], in the test on HL-60 [9], with HL-60 [12] and in the test on HL-60 [14] was Active. Besides, the IC50 was more than 20 µM in the test on A549; more than 20 µM in [8]; 3.1 µM in the test with HL-60 [13]; more than 20 µM in the test with SK-BR-3; 16.1 µM in [15]; 8.4 µM in test [18]. Also, the viability at 30 µM turned out to be 28.2% in the test on HL-60 [16] and 56.9% in the test on HL-60 [19]. The “Ratio IC50” value in the test on HL-60 [17] stood at 5.19.

For the molecule `C/C=C(\C)C(=O)O[C@@H]1C[C@H](O)[C@]23CO[C@H](C(=O)OC)[C@H]2[C@](C)([C@]24O[C@@]2(C)[C@H]2C[C@@H]4O[C@@H]4OC=C[C@@]42O)[C@H](O)[C@@H]2OC[C@@]1(C(=O)OC)[C@H]23` [AZADIRACHTIN B], the IC50 (with A549; in test [8]; in the test with HL-60 [13]; with SK-BR-3; in [18]) was more than 20 µM throughout.

Take `CC1(C)C(=O)C=C[C@]2(C)[C@H]3CC[C@]4(C)C(=CC(=O)[C@H]4c4ccoc4)[C@]3(C)[C@H](OC(=O)c3ccccc3)C[C@@H]12`: the IC50 in the test on A549 was more than 20 µM; in test [8], 4 µM; in the test on HL-60 [13], 5.3 µM; in the test on SK-BR-3 it was more than 20 µM; in test [18], more than 20 µM.

With `CC(=O)O[C@@H]1C[C@H]2C(C)(C)C(=O)C=C[C@]2(C)[C@H]2CC[C@]3(C)C(=CC(=O)O[C@]3(O)c3ccoc3)[C@@]21C` [NIMOLICINOL], the IC50 (in the test on A549; in test [8]; in the test with HL-60 [13]; in the test on SK-BR-3; in test [18]) was more than 20 µM each time.

Consider `CC(=O)O[C@@H]1C[C@H]2C(C)(C)C(=O)C=C[C@]2(C)[C@H]2CC[C@]3(C)C(=CC(=O)[C@@]3(O)c3ccoc3)[C@@]21C` [17-HYDROXYAZADIRADIONE], for which the IC50 with A549 was more than 20 µM; in test [8] it was more than 20 µM; with HL-60 [13], 12.4 µM; in the test with SK-BR-3 it was more than 20 µM; in [18], more than 20 µM.

One may read the IC50 as the concentration that gives 50% inhibition.
